# Measured values published in ChEMBL document CHEMBL3259640 (J Med Chem, 2014).
# Calls of active or inactive are those of the source. The calls are words filed in the database; no cut-off is given here.
# What was measured:
# MDA-MB-468 [1] = test: Antiproliferative activity against human MDA-MB-468 cells assessed as cell viability after 96 hrs by CellTiter96 assay; format: functional, cell-based; details: MDA-MB-468, 96 h
# HeLa [2] = test: Growth inhibition of human HeLa cells; format: functional
# MDA-MB-468 [3] = test: Induction of mitotic abnormalities in human MDA-MB-468 cells assessed as proportion of cells displaying multipolar spindles at 1000 nM after 48 hrs by immunofluorescent staining based microscopy (reference value: […]); format: functional
# K562 [4] = test: Growth inhibition of human K562 cells; format: functional
# MDA-MB-468 [5] = test: Induction of mitotic abnormalities in human MDA-MB-468 cells assessed as proportion of cells displaying chromosomal misalignment at 10 nM after 48 hrs by immunofluorescent staining based microscopy (reference value: 21.4%); format: functional
# MDA-MB-468 [6] = test: Induction of mitotic abnormalities in human MDA-MB-468 cells assessed as proportion of cells displaying chromosomal misalignment at 100 nM after 48 hrs by immunofluorescent staining based microscopy (reference value: 21.4%); format: functional
# [7] = Oral bioavailability in Sprague-Dawley rat at 20 mg/kg compound formulated with 5% DMSO, 10% cremophor and 85% water by LC-MS/MS analysis; format: ADME, organism-based; details: in vivo
# HeLa [8] = test: Induction of apoptosis in human HeLa cells assessed as reduction in Bcl-2 protein expression at 1 uM after 24 to 48 hrs by western blot analysis; format: functional, cell-based
# How it was run: (§1)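 HeLa cells given 1.0 μM compound, DMSO, or paclitaxel 100 nM for 24 and 48 h. Lysates made in SDS sample buffer, run on SDS-PAGE and transferred to PVDF. Blots probed for cleaved caspase-3, cleaved PARP, Bcl-2, Mcl-1 and XIAP, with actin as loading control, and detected by HRP-linked ECL.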
# MDA-MB-231 [9] = test: Growth inhibition of human MDA-MB-231 cells; format: functional
# MDA-MB-231 [10] = test: Antiproliferative activity against human MDA-MB-231 cells assessed as cell viability after 96 hrs by CellTiter96 assay; format: functional, cell-based; details: MDA-MB-231, 96 h
# Mus musculus = test: Toxicity in BALB/c nu/nu mouse xenografted with human MDA-MB-231 cells assessed as body weight loss at 20 mg/kg, iv qd for 28 days; format: organism-based; design: dose 20 mg/kg, route intravenous; details: in vivo, 672 h
# How it was run: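 Female BALB/c nu/nu mice, 5–8 weeks old, implanted subcutaneously in the right flank with 1 × 10⁷ MDA-MB-231 cells in matrigel. Treatment began at about 100 mm³ tumor volume; 5 mice per group. Dosing for 28 days: IV 20 mg/kg once daily or PO 150 mg/kg twice daily, in 5% DMSO/10% Cremophor in H₂O; vehicle controls included. Body weight and tumor size (caliper) recorded every 2 days.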
# [11] = target: Serine/threonine-protein kinase mTOR (Homo sapiens, UniProt P42345); test: Inhibition of mTOR (unknown origin) assessed as [33P] incorporation in substrate by TopCount microplate scintillation counting analysis
# HepG2 = test: Growth inhibition of human HepG2 cells; format: functional
# [12] = Growth inhibition of HUVEC; format: cell-based; details: human
# [13] = target: T1, Kinetochore protein NDC80 homolog (Homo sapiens) (UniProt O14777); test: Inhibition of Hec1/Nek2 interaction in human K562 cells assessed as induction of Nek2 degradation at 10 nM after 24 hrs by western blot analysis; format: cell-based
# T1 sequence (whole entry): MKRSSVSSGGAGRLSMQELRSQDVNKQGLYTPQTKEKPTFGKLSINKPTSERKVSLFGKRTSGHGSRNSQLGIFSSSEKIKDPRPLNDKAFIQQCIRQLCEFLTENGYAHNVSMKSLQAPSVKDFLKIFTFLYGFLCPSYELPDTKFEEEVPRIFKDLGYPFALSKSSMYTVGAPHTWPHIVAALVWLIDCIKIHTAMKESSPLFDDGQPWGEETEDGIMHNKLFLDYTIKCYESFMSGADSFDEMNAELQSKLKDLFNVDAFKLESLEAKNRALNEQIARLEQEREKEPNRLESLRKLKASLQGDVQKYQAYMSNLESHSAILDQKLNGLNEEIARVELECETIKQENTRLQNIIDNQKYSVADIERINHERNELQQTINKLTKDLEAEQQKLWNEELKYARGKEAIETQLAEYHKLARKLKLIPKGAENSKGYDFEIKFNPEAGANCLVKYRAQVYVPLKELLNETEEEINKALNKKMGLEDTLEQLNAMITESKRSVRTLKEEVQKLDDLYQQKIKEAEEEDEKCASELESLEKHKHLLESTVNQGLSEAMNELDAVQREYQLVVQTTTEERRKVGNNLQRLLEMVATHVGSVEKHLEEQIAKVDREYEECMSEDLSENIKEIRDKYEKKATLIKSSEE
# How it was run: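 K562 cells exposed to DMSO or to 10, 100 or 1000 nM for 24 h. Nek2 and Hec1 detected by western blot in SDS sample buffer lysates, with actin as loading control and ECL detection.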
# MDA-MB-468 [14] = test: Induction of mitotic abnormalities in human MDA-MB-468 cells assessed as proportion of cells displaying chromosomal misalignment at 1000 nM after 48 hrs by immunofluorescent staining based microscopy (reference value: 21.4%); format: functional
# K562 [15] = test: Antiproliferative activity against human K562 cells assessed as cell viability after 96 hrs by CellTiter96 assay; format: functional, cell-based; details: K562, 96 h
# MDA-MB-231 [16] = test: Antitumor activity against human MDA-MB-231 cells xenografted in BALB/c nu/nu mouse assessed as tumor volume at 150 mg/kg, po bid for 28 days administered via gavage relative to control; format: functional
# How it was run: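 Female BALB/c nu/nu mice, 5–8 weeks old, implanted subcutaneously in the right flank with 1 × 10⁷ MDA-MB-231 cells in matrigel. Dosing began at about 100 mm³ mean tumour volume; 5 mice/group. Arms: vehicle (5% DMSO, 10% Cremophor in water) IV once daily, 20 mg/kg IV once daily, or 150 mg/kg PO twice daily, for 28 days. Caliper volumes and body weight every 2 days; T/C on day 28.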
# U-937 = test: Growth inhibition of human U937 cells; format: functional
# MDA-MB-468 [17] = test: Induction of mitotic abnormalities in human MDA-MB-468 cells assessed as proportion of cells displaying multipolar spindles at 100 nM after 48 hrs by immunofluorescent staining based microscopy (reference value: […]); format: functional
# [18] = Growth inhibition of human PLC/PRF/5 cells; format: functional
# T47D = test: Growth inhibition of human T47D cells; format: functional
# [19] = target: Mast/stem cell growth factor receptor Kit (Homo sapiens, UniProt P10721); test: Inhibition of Kit (unknown origin) assessed as [33P] incorporation in substrate by TopCount microplate scintillation counting analysis
# Chain of Mast/stem cell growth factor receptor Kit (P10721 whole entry): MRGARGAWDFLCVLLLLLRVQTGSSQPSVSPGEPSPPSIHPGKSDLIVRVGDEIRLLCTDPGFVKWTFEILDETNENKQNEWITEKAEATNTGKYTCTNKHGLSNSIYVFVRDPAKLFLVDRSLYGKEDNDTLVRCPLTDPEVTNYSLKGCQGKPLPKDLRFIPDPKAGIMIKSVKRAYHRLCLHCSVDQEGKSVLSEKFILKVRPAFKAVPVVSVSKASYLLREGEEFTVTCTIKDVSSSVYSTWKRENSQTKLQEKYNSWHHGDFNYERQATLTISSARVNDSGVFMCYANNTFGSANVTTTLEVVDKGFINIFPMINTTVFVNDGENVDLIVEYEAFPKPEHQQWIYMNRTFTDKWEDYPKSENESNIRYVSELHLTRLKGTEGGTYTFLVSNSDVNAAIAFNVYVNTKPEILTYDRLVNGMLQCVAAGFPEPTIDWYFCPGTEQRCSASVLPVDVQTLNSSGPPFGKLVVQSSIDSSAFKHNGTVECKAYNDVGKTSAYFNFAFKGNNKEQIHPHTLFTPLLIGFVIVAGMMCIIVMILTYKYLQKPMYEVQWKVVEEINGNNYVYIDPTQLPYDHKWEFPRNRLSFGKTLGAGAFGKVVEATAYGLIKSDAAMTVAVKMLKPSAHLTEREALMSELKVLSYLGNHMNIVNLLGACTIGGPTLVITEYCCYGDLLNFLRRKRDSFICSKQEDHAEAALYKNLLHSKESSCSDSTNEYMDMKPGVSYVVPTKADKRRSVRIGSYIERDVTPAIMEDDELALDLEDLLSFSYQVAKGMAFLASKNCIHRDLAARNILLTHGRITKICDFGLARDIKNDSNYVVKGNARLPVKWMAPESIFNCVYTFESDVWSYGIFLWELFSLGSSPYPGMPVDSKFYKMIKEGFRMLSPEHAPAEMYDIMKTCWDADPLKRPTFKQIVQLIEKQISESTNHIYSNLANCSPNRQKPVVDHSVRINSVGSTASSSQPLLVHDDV
# [20] = target: Epidermal growth factor receptor (Homo sapiens, UniProt P00533); test: Inhibition of EGFR (unknown origin) assessed as [33P] incorporation in substrate by TopCount microplate scintillation counting analysis
# Chain of Epidermal growth factor receptor (P00533 whole entry): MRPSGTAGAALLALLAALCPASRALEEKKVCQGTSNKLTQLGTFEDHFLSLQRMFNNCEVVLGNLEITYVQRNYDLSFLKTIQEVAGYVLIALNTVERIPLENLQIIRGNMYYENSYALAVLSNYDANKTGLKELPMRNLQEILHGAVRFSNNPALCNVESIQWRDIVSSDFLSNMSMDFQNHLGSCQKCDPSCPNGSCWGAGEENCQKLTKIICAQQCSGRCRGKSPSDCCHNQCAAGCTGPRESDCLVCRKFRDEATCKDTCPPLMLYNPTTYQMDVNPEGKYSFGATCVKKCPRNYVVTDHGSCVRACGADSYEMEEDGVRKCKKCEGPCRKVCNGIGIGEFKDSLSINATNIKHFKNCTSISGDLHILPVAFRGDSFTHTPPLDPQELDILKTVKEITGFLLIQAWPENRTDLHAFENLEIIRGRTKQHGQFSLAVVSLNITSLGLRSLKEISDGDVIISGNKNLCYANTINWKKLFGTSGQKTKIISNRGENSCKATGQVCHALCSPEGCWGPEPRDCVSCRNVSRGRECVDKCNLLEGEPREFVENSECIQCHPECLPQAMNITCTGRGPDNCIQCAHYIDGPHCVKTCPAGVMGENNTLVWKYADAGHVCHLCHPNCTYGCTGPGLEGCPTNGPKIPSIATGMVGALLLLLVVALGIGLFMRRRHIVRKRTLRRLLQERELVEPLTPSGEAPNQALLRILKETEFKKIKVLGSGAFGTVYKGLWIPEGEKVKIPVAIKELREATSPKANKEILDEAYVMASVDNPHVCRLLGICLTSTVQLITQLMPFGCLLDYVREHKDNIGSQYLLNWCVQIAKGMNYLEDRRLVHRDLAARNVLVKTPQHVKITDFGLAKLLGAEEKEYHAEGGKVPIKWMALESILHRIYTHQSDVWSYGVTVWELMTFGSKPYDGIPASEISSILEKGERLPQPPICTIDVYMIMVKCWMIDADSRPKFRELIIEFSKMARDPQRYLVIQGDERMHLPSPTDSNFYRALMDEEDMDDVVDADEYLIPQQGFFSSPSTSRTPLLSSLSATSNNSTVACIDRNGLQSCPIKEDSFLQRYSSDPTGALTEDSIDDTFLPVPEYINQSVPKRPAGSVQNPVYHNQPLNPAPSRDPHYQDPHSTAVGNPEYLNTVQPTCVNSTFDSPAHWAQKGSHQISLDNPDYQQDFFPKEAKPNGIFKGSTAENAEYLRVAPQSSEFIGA
# HeLa [21] = test: Induction of apoptosis in human HeLa cells assessed as increase in cleaved PARP level at 1 uM after 24 to 48 hrs by western blot analysis; format: functional, cell-based; how it was run: as §1
# HeLa [22] = test: Induction of apoptosis in human HeLa cells assessed as reduction in Mcl-1 protein expression at 1 uM after 24 to 48 hrs by western blot analysis; format: functional, cell-based; how it was run: as §1
structure (smiles),measurement,setting,value
COc1ccc(Oc2cc(C)c(-c3csc(NC(=O)c4ccnc(F)c4)n3)c(C)c2)cc1,IC50,MDA-MB-468 [1],40 nM
same,GI50,HeLa [2],22.8 nM
same,Activity,MDA-MB-468 [3],46.7%
same,GI50,K562 [4],56.2 nM
same,Activity,MDA-MB-468 [5],23.9%
same,Activity,MDA-MB-468 [6],21.8%
same,bioavailability,[7],22.7%
same,inhibition,HeLa [8],Active
same,GI50,MDA-MB-231 [9],39.8 nM
same,IC50,MDA-MB-231 [10],20 nM
same,Activity,Mus musculus,< 5%
same,IC50,[11],> 10000 nM
same,GI50,HepG2,191 nM
same,GI50,[12],> 9000 nM
same,Activity,[13],inactive
same,Activity,MDA-MB-468 [14],20%
same,IC50,K562 [15],16.3 nM
same,T/C,MDA-MB-231 [16],57%
same,GI50,U-937,29.6 nM
same,Activity,MDA-MB-468 [17],29.1%
same,GI50,[18],79.6 nM
same,GI50,T47D,377 nM
same,IC50,[19],> 10000 nM
same,IC50,[20],> 10000 nM
same,Activity,HeLa [21],Active
same,inhibition,HeLa [22],Active
